Here are results for 2 molecules from ChEMBL document CHEMBL1154352, “Toll-like receptor 7 selective synthetic oligoribonucleotide agonists: synthesis and structure-activity relationship studies” (J Med Chem, 2009).

For assay [1], the system named is Splenocyte. Nature of the assay: Immunomodulatory activity in C57BL/6 mouse splenocytes bearing TLR7 receptor assessed as IL6 release at 100 ug/ml after 24 hrs by ELISA. The format is functional, cell-based. Put shortly:
(§1)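 C57BL/6 splenocytes in RPMI 1640 with 10% FBS, penicillin/streptomycin, 2 mM L-glutamine, plated at 5 × 10^6 cells/mL; compounds in PBS added, 37 °C for 24 h. Supernatant IL-12 and IL-6 by ELISA; representative of three independent experiments.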
In general terms: ELISA stands for enzyme-linked immunosorbent assay.

Assay [2] concerns PBMC. Nature of the assay: Immunomodulatory activity in human PBMC assessed as induction of IFN-alpha at 100 ug/ml after 24 hrs.
Assay [3] deals with T1, Toll-like receptor 8 (Homo sapiens) (UniProt Q9NR97).
T1 sequence (whole entry): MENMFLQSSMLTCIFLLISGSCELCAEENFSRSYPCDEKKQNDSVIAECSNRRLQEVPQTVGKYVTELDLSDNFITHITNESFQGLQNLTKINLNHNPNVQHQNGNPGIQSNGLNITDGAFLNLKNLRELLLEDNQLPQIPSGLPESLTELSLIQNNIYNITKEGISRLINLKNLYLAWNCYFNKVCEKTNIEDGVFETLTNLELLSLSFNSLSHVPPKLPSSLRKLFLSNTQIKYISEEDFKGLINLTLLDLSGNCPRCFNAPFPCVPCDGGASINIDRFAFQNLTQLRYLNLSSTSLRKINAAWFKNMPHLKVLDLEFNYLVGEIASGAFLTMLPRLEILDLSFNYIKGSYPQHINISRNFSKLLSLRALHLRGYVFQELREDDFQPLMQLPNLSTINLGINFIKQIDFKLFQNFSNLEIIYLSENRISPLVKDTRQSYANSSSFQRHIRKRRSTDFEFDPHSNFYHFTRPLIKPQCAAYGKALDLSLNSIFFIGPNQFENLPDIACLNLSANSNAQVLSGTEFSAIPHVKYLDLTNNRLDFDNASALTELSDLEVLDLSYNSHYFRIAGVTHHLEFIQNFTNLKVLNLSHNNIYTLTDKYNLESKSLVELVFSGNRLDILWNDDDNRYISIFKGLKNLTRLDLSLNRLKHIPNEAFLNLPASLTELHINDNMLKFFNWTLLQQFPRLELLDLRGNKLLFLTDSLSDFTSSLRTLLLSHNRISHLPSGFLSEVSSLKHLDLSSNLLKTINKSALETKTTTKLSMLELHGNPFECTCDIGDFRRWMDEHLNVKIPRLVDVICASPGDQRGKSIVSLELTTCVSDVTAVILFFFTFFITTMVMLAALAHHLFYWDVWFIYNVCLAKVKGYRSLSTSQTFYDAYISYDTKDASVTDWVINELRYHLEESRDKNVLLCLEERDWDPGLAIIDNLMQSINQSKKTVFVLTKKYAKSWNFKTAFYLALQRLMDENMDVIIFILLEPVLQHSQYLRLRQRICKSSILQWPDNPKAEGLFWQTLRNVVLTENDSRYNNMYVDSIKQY
Nature of the assay: Activation of human TLR8 expressed in HEK293XL assessed as fold induction of NF-kappaB activity at 50 ug/ml after 18 hrs by reporter gene assay relative to control. A digest of the protocol: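 HEK293 cells stably expressing human TLR7 or TLR8, transiently transfected with SEAP reporter plasmid; medium replaced, SIMRA compounds added, 18 h incubation. Supernatant SEAP measured by QuantiBlue; expressed as fold increase in NF-κB activity over PBS control. Tabulated data at 50 μg/mL, representative of three independent experiments.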

The test system of assay [4] is PBMC. Nature of the assay: Immunomodulatory activity in human PBMC assessed as induction of IL12 at 100 ug/ml after 24 hrs. The format is functional, cell-based. Put shortly:
(§2)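 Human PBMCs plated at 5 × 10^6 cells/mL; compounds dissolved in PBS added at various concentrations, 37 °C for 24 h. Supernatant cytokines/chemokines quantified with human Luminex multiplex kit.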

Assay [5] has as its system PBMC. Nature of the assay: Immunomodulatory activity in human PBMC assessed as induction of TNFalpha at 100 ug/ml after 24 hrs. The format is functional, cell-based. A digest of the protocol: as §2
In assay [6] the target is T2, Toll-like receptor 9 (Mus musculus) (UniProt Q9EQU3).
T2 sequence (whole entry): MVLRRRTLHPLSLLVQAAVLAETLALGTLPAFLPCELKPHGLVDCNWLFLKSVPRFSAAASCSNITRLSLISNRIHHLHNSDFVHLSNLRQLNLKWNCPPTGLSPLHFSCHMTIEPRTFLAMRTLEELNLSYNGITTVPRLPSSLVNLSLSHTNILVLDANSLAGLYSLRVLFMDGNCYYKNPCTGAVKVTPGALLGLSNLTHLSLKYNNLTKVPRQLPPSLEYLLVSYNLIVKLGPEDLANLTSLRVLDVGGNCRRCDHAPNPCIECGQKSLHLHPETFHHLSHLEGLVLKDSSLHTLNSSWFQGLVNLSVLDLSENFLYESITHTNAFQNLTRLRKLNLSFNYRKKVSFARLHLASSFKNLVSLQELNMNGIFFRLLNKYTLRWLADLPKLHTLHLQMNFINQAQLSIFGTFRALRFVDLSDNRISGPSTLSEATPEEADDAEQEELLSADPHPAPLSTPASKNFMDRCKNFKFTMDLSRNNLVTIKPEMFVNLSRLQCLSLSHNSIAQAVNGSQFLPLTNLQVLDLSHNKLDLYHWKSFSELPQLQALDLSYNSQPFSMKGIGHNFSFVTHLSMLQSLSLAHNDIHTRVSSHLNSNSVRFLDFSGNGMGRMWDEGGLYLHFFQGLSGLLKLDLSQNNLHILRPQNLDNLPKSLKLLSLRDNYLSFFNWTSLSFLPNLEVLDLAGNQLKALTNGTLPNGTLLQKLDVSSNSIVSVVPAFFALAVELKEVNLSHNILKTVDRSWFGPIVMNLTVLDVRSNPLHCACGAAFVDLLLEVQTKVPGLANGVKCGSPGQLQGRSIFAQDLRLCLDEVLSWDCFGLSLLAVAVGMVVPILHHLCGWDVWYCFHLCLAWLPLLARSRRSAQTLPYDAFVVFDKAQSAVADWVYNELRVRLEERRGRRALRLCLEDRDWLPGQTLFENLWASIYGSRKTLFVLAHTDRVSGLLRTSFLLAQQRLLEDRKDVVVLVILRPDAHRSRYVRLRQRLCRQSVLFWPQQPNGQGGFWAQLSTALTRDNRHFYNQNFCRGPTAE
Briefly: Activation of mouse TLR9 expressed in HEK293 assessed as induction of NF-kappaB activity reporter gene assay. The format is cell-based.

Assay [7] concerns Splenocyte. Briefly: Immunomodulatory activity in C57BL/6 mouse splenocytes bearing TLR7 receptor assessed as IL12 release at 100 ug/ml after 24 hrs by ELISA. Type of assay: functional, cell-based. Put shortly: as §1

The source made the active and inactive calls. The calls are words filed in the database; no cut-off is given here.

On to `Nc1ccn([C@@H]2O[C@H](COP(=O)(S)O[C@H]3[C@@H](O)[C@H](n4cnc5c(N)ncnc54)O[C@@H]3COP(=O)(S)O[C@H]3[C@@H](O)[C@H](n4cnc5c(N)ncnc54)O[C@@H]3CO)[C@@H](OP(=O)(S)OC[C@H]3O[C@@H](n4ccc(=O)[nH]c4=O)[C@H](O)[C@@H]3OP(=O)(S)OC[C@H]3O[C@@H](n4ccc5c(=O)[nH]c(N)nc54)[C@H](O)[C@@H]3OP(=O)(S)OC[C@H]3O[C@@H](n4cnc5c(N)ncnc54)[C@H](O)[C@@H]3OP(=O)(S)OC[C@H]3O[C@@H](n4ccc(N)nc4=O)[C@H](O)[C@@H]3OP(=O)(S)OC[C@H]3O[C@@H](n4ccc5c(=O)[nH]c(N)nc54)[C@H](O)[C@@H]3OP(=O)(S)OC[C@H]3O[C@@H](n4ccc(N)nc4=O)[C@H](O)[C@@H]3OP(=O)(S)OC[C@H]3O[C@@H](n4ccc(=O)[nH]c4=O)[C@H](O)[C@@H]3OP(=O)(S)OC[C@H]3O[C@@H](n4ccc(=O)[nH]c4=O)[C@H](O)[C@@H]3OP(=O)(S)OCC(O)COP(=O)(S)O[C@H]3[C@@H](O)[C@H](n4ccc(=O)[nH]c4=O)O[C@@H]3COP(=O)(S)O[C@H]3[C@@H](O)[C@H](n4ccc(=O)[nH]c4=O)O[C@@H]3COP(=O)(S)O[C@H]3[C@@H](O)[C@H](n4ccc(N)nc4=O)O[C@@H]3COP(=O)(S)O[C@H]3[C@@H](O)[C@H](n4ccc5c(=O)[nH]c(N)nc54)O[C@@H]3COP(=O)(S)O[C@H]3[C@@H](O)[C@H](n4ccc(N)nc4=O)O[C@@H]3COP(=O)(S)O[C@H]3[C@@H](O)[C@H](n4cnc5c(N)ncnc54)O[C@@H]3COP(=O)(S)O[C@H]3[C@@H](O)[C@H](n4ccc5c(=O)[nH]c(N)nc54)O[C@@H]3COP(=O)(S)O[C@H]3[C@@H](O)[C@H](n4ccc(=O)[nH]c4=O)O[C@@H]3COP(=O)(S)O[C@H]3[C@@H](O)[C@H](n4ccc(N)nc4=O)O[C@@H]3COP(=O)(S)O[C@H]3[C@@H](O)[C@H](n4cnc5c(N)ncnc54)O[C@@H]3COP(=O)(S)O[C@H]3[C@@H](O)[C@H](n4cnc5c(N)ncnc54)O[C@@H]3CO)[C@H]2O)c(=O)n1` (some centres undefined), for which the outcome in assay [1] and in assay [7] was Active. In addition, the IFN-alpha in assay [2] is 292 pg/mL. Also, the fold change (FC) in assay [3] amounted to 0.4. Moreover, the Activity in assay [4] is 250 pg/mL; in assay [5], 20.3 pg/mL. Moreover, the result in assay [6] was inactive.

In the case of `Nc1ccn([C@@H]2O[C@H](COP(=O)(S)O[C@H]3[C@@H](O)[C@H](n4cnc5c(N)ncnc54)O[C@@H]3CO)[C@@H](OP(=O)(S)OC[C@H]3O[C@@H](n4ccc(=O)[nH]c4=O)[C@H](O)[C@@H]3OP(=O)(S)OC[C@H]3O[C@@H](n4ccc(=O)[nH]c4=O)[C@H](O)[C@@H]3OP(=O)(S)OC[C@H]3O[C@@H](n4ccc5c(=O)[nH]c(N)nc54)[C@H](O)[C@@H]3OP(=O)(S)OC[C@H]3O[C@@H](n4cnc5c(N)ncnc54)[C@H](O)[C@@H]3OP(=O)(S)OC[C@H]3O[C@@H](n4cnc5c(N)ncnc54)[C@H](O)[C@@H]3OP(=O)(S)OC[C@H]3O[C@@H](n4ccc5c(=O)[nH]c(N)nc54)[C@H](O)[C@@H]3OP(=O)(S)OC[C@H]3O[C@@H](n4ccc(N)nc4=O)[C@H](O)[C@@H]3OP(=O)(S)OC[C@H]3O[C@@H](n4ccc(=O)[nH]c4=O)[C@H](O)[C@@H]3OP(=O)(S)OC[C@H]3O[C@@H](n4ccc(=O)[nH]c4=O)[C@H](O)[C@@H]3OP(=O)(S)OCC(O)COP(=O)(S)O[C@H]3[C@@H](O)[C@H](n4ccc(=O)[nH]c4=O)O[C@@H]3COP(=O)(S)O[C@H]3[C@@H](O)[C@H](n4ccc(=O)[nH]c4=O)O[C@@H]3COP(=O)(S)O[C@H]3[C@@H](O)[C@H](n4ccc(N)nc4=O)O[C@@H]3COP(=O)(S)O[C@H]3[C@@H](O)[C@H](n4ccc5c(=O)[nH]c(N)nc54)O[C@@H]3COP(=O)(S)O[C@H]3[C@@H](O)[C@H](n4cnc5c(N)ncnc54)O[C@@H]3COP(=O)(S)O[C@H]3[C@@H](O)[C@H](n4cnc5c(N)ncnc54)O[C@@H]3COP(=O)(S)O[C@H]3[C@@H](O)[C@H](n4ccc5c(=O)[nH]c(N)nc54)O[C@@H]3COP(=O)(S)O[C@H]3[C@@H](O)[C@H](n4ccc(=O)[nH]c4=O)O[C@@H]3COP(=O)(S)O[C@H]3[C@@H](O)[C@H](n4ccc(=O)[nH]c4=O)O[C@@H]3COP(=O)(S)O[C@H]3[C@@H](O)[C@H](n4ccc(N)nc4=O)O[C@@H]3COP(=O)(S)O[C@H]3[C@@H](O)[C@H](n4cnc5c(N)ncnc54)O[C@@H]3CO)[C@H]2O)c(=O)n1` (some centres undefined), the outcome in assay [1] and in assay [7] was Active. Further, in assay [2], the IFN-alpha was determined as 218 pg/mL. The fold change (FC) in assay [3] is 2. Further, the Activity in assay [4] amounted to 442 pg/mL; in assay [5] it was 170 pg/mL. In addition, the outcome in assay [6] was inactive.
